Data on three molecules can be found in publication PMC3546139 (Molecular cancer therapeutics, 2012).

The subject of data set [1] is COX-2 expression in 1205 Lu and UACC 903 cells. The data set is described as follows: Western blot of COX-2 / COX-1 expression after MAP kinase pathway inhibitors. Format: cell-based, human. In outline: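 Melanoma cells (1.5×10^6/100 mm dish) were treated 48 h after plating for 6–72 h with a B-Raf inhibitor (0.2–20 µmol/L) or a MEK inhibitor (2.5–50 µmol/L). Separately, cells were nucleofected with 100 pmoles siRNA against V600E B-Raf, MEK1, MEK2, ERK1 or ERK2, with lysates taken at day 4 or 6. Blots were probed for COX-1 and COX-2 and detected by enhanced chemiluminescence.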

The subject of data set [2] is FF2441 human fibroblast cells. The data set is described as follows: MTS cell viability assay, FF2441. The format is cell-based. The conditions noted are these: read-out: IC50, cell viability (MTS).
For data set [3] the following is noted: doses of 200 mg per day, cited from earlier work.
For data set [4], the system named is UACC903 melanoma cells (metastatic). Nature of the data set: MTS cell viability assay, UACC 903. To be noted: Homo sapiens, read-out: IC50, cell viability (MTS). Format: cell-based.
For data set [5], the system named is FOM103 normal human melanocytes. Nature of the data set: MTS cell viability assay, FOM103. The format is cell-based. To be noted: Melanocyte, read-out: IC50, cell viability (MTS).
Data set [6] is described as follows: Survival and body weight of mice, daily i.p. injection for seven days. Format: in vivo. To be noted: 0.127 µmoles i.p. daily, 7 days of treatment, n = 3. The gist of the method: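 Mice received test compound intraperitoneally once daily for seven days at 0.032–0.064, 0.127 or 0.127–0.254 µmoles depending on agent, n = 3 per group. Survival and body-weight change were recorded.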

Data set [7] relates to cultured cells. The conditions noted are these: cited from earlier work.
Data set [8] has as its system melanoma cells. Nature of the data set: MTS cell viability assay, melanoma cells. The conditions noted are these: Homo sapiens, read-out: average IC50 for killing melanoma cells. The format is cell-based.
The subject of data set [9] is 1205 Lu melanoma cells (metastatic). The data set is described as follows: MTS cell viability assay, 1205 Lu. The format is cell-based. To be noted: Homo sapiens, 24 h, read-out: IC50, cell viability (MTS).
The subject of data set [10] is sporadic melanomas with mutant V600EB-Raf. The conditions noted are these: melanoma patients; cited from earlier work.

Where two headings read alike, the source gives them in different places.

In the case of `N#CC(=C(/N)Sc1ccccc1N)/C(C#N)=C(/N)Sc1ccccc1N` [U0126], the “levels of COX-2 protein and COX-1” value in data set [1] (1205 Lu and UACC 903 cell lines) was “reduced levels of COX-2 protein without affecting COX-1”.

For the molecule `Cc1ccc(-c2cc(C(F)(F)F)nn2-c2ccc(S(N)(=O)=O)cc2)cc1` [Celecoxib, 4-[5-(4-methylphenyl)-3-(trifluoromethyl)-1H-pyrazol-1-yl]benze nesulfonamide], the concentration for half-maximal inhibition (IC50) in data set [2] (FF2441, 24 h) is over 100 µM; in data set [2] (FF2441, 48 h), over 100 µM; in data set [4] (UACC-903, 24 h) it was over 100 µM; in data set [4] (UACC-903, 48 h), over 100 µM; in [5] (48 h), over 100 µM; in [5] (72 h) it was 68 ± 1.2 µM. Further, the IC50 in data set [5] was over 100 µM; in [8], 55.6 µM; in data set [9] it was over 100 µM. The “side effects associated with clinical use” value is listed as “cardiovascular side effects” in [3] (ref 15, 16) and “cardiovascular side-effects” in data set [3] (ref 33). In addition, in [6], the animal mortality entry is listed as “death of all animals”. Besides, in data set [7], the “concentrations required to induce apoptosis of cultured cells” value was 25 to 100 µmol/L. Moreover, in [7], the “concentrations required to trigger apoptosis in cultured cells” value is 25 to 100 µmol/L.

Turning to `CCCS(=O)(=O)Nc1ccc(F)c(C(=O)c2c[nH]c3ncc(-c4ccc(Cl)cc4)cc23)c1F` [PLX-4032], the COX-2 protein expression result is reported as “decreased COX-2 protein expression beginning after 12 h of treatment” in data set [1] (1205 Lu cells) and “significant decrease was seen from 24 h of treatment” in data set [1] (UACC 903 cells). In data set [1] (either cell line (1205 Lu, UACC 903)), the COX-1 expression result is recorded as “no changes were observed in COX-1 expression”. For the same molecule, in [10], the response rates result is listed as “up to 80%”.
